In ChEMBL document CHEMBL3098022, “Multifunctional cholinesterase and amyloid Beta fibrillization modulators. Synthesis and biological investigation” (ACS Med Chem Lett, 2013):
Active and inactive are the calls of the source. No cut-off for these calls is given here.

Legend:
Cholinesterase = Cholinesterase (Homo sapiens, UniProt P06276); assay: Inhibition of human butyrylcholine esterase
Homo sapiens = species on record: Homo sapiens; assay: Selectivity ratio of Ki for human acetylcholine esterase to Ki for human butyrylcholine esterase
Acetylcholinesterase [1] = molecular target: T1, Acetylcholinesterase (Homo sapiens, UniProt P22303); assay: Inhibition of human acetylcholine esterase-induced amyloid beta (1 to 40) aggregation at 100 uM by ThT-based fluorescence assay
Acetylcholinesterase [2] = molecular target: T1, Acetylcholinesterase; assay: Inhibition of human acetylcholine esterase
[3] = molecular target: T2, Amyloid-beta precursor protein (Homo sapiens, UniProt P05067); assay: Inhibition of amyloid beta (1 to 42) aggregation (unknown origin) at 5 uM by ThT-based fluorescence assay
[4] = molecular target: T2, Amyloid-beta precursor protein; assay: Inhibition of amyloid beta (1 to 42) oligomerization (unknown origin) assessed as oligomer stabilization at 200 uM measured immediately by capillary electrophoresis method
[5] = molecular target: T2, Amyloid-beta precursor protein; assay: Inhibition of amyloid beta (1 to 42) oligomerization (unknown origin) assessed as depletion of higher molecular weight oligomers formation at 200 to 500 uM by capillary electrophoresis method; conditions: TDE = time-dependent effect
[6] = molecular target: T2, Amyloid-beta precursor protein; assay: Inhibition of amyloid beta (1 to 42) oligomerization (unknown origin) assessed as inhibition of toxic aggregate formation at 500 uM after 24 hrs by capillary electrophoresis method
[7] = molecular target: T2, Amyloid-beta precursor protein; assay: Inhibition of amyloid beta (1 to 42) oligomerization (unknown origin) assessed as depletion of higher molecular weight oligomers after 6 hrs to 2 days by capillary electrophoresis method
[8] = molecular target: T2, Amyloid-beta precursor protein; assay: Inhibition of amyloid beta (1 to 42) oligomerization (unknown origin) assessed as disaggregation of toxic oligomers and precipitation at 200 to 500 uM by transmission electron microscopy relative to control
[9] = molecular target: T2, Amyloid-beta precursor protein; assay: Inhibition of amyloid beta (1 to 42) oligomerization (unknown origin) assessed as stable smaller oligomer formation at 500 uM after 24 hrs by capillary electrophoresis method
[10] = molecular target: T2, Amyloid-beta precursor protein; assay: Inhibition of amyloid beta (1 to 42) oligomerization (unknown origin) assessed as oligomer stabilization at 200 uM after 6 hrs by capillary electrophoresis method
[11] = molecular target: T2, Amyloid-beta precursor protein; assay: Inhibition of amyloid beta (1 to 42) oligomerization (unknown origin) assessed as amorphous aggregates formation at 50 to 500 uM by transmission electron microscopy
Method in brief: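 Aβ1-42 samples were imaged by transmission electron microscopy with 50 µM test compound added, n = 2.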

[12] = molecular target: T2, Amyloid-beta precursor protein; assay: Inhibition of amyloid beta (1 to 42) oligomerization (unknown origin) assessed as oligomer stabilization at 200 uM after 2 days by capillary electrophoresis method
Acetylcholinesterase [13] = molecular target: T1, Acetylcholinesterase; assay: Inhibition of human acetylcholine esterase-induced amyloid beta (1 to 40) aggregation by ThT-based fluorescence assay
[14] = molecular target: T2, Amyloid-beta precursor protein; assay: Inhibition of amyloid beta (1 to 42) aggregation (unknown origin) after 24 hrs by ThT-based fluorescence assay

T1 sequence (P22303 whole entry): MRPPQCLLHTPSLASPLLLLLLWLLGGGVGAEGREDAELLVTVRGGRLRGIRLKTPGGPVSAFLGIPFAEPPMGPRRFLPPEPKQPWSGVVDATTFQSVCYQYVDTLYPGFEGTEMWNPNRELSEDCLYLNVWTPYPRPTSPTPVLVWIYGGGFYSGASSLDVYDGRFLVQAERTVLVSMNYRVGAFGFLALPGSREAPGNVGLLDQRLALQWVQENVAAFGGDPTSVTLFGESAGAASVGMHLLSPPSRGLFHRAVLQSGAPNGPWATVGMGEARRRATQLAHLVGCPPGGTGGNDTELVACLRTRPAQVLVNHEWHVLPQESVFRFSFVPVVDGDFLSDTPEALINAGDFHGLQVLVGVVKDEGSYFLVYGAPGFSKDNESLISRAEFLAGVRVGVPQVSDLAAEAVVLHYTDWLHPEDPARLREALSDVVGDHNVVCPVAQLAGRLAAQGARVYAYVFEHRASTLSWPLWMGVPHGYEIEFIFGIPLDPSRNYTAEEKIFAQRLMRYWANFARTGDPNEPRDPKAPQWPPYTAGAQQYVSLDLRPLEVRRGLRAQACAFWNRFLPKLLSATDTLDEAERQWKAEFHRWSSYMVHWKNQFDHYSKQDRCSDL
T2 sequence (P05067 whole entry): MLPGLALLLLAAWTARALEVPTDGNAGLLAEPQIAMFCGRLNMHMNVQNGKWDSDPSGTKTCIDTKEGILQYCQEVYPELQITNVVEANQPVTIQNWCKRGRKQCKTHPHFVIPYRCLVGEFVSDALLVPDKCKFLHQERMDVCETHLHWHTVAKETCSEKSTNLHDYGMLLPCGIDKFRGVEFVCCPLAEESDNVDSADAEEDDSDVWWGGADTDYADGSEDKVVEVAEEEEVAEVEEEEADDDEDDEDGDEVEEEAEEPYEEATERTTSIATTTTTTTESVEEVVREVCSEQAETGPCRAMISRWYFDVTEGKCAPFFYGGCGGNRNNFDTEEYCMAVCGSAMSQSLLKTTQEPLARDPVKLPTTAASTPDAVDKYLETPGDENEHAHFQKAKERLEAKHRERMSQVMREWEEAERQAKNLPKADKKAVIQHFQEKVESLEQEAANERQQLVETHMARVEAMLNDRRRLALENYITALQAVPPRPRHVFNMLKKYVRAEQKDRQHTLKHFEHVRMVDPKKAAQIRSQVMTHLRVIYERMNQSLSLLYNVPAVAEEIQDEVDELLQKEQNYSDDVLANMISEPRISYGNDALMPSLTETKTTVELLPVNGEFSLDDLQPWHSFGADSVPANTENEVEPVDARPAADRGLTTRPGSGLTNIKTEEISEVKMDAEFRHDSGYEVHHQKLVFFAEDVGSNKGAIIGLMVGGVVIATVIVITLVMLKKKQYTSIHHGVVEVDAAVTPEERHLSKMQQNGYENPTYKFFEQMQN
Chain of Cholinesterase (P06276 whole entry): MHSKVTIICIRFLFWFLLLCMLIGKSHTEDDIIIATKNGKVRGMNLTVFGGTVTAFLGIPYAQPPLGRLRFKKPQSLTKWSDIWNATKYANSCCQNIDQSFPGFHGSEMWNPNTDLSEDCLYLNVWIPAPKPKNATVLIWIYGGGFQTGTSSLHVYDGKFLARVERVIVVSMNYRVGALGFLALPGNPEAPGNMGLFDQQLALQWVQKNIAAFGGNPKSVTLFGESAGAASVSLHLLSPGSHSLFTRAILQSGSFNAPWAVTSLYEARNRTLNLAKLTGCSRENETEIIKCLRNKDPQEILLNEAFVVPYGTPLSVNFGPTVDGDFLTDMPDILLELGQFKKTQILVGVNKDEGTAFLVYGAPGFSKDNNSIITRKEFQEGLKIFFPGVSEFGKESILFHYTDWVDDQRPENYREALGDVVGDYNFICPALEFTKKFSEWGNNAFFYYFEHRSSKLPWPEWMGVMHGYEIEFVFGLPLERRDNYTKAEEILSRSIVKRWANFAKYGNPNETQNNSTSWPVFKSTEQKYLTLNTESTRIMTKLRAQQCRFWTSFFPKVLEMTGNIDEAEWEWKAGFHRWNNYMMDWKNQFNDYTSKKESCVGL

Structure (SMILES) | Ki (Cholinesterase) [nM] | Ratio Ki (Homo sapiens) | inhibition (Acetylcholinesterase [1]) [%] | Ki (Acetylcholinesterase [2]) [nM] | inhibition [3] [%] | other results
CN(CCCCNc1c2c(nc3ccccc13)CCCC2)CCCNc1c2c(nc3c(NC(=O)CNC(=O)CC[C@H](NC(=O)CNC(=O)OCc4ccccc4)C(=O)N[C@@H](Cc4ccccc4)C(=O)OCc4ccccc4)cccc13)CCCC2 | 61.8 | 0.081 | 42 | 5.02 | – | –
O=C(CC[C@H](NC(=O)CNC(=O)OCc1ccccc1)C(=O)N[C@@H](Cc1ccccc1)C(=O)OCc1ccccc1)NCC(=O)Nc1cccc2c(NCCCCCCCCNc3c4c(nc5ccccc35)CCCC4)c3c(nc12)CCCC3 | 40.9 | 0.038 | 26 | 1.92 | 81 | inhibition [4]: 82.5%; inhibition [5]: tde; inhibition [6]: Active; inhibition [7]: Dose-dependent effect; inhibition [8]: Active; inhibition [9]: Active; inhibition [10]: 87.2%; inhibition [11]: Active; inhibition [12]: Active
c1ccc2c(NCCCCCCCNc3c4c(nc5ccccc35)CCCC4)c3c(nc2c1)CCCC3 | – | – | – | – | 8.4 | –
Nc1cccc2c(NCCCCCCCCNc3c4c(nc5ccccc35)CCCC4)c3c(nc12)CCCC3 | 8.26 | 0.028 | – | 0.23 | – | –
CN(CCCCNc1c2c(nc3c(NC(=O)CNC(=O)CC[C@H](NC(=O)CNC(=O)OCc4ccccc4)C(=O)N[C@@H](Cc4ccccc4)C(=O)OCc4ccccc4)cccc13)CCCC2)CCCNc1c2c(nc3ccccc13)CCCC2 | 21.3 | 0.07 | 42 | 1.48 | – | IC50 (Acetylcholinesterase [13]): 113000 nM; IC50 [14]: 51000 nM
O=[N+]([O-])c1cccc2c(NCCCCCCCCNc3c4c(nc5ccccc35)CCCC4)c3c(nc12)CCCC3 | 0.06 | 13 | – | 0.78 | – | –
